# Compounds with a hit are over-represented: about 2.4% of the library has one in this group of screens.
# sPLA2-III inh: Blocks human group III sPLA2 activity. QFRET BODIPY PC-A2 liposome hydrolysis, fluorescence. actives 0.56% (n = 370,000). AID 743126. inhibition, % at 12.2 µM;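 active = inhibition above mean plus 3 SD of compounds lying within the high and low control bounds, cut at about 19% in these data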;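 note: 0% = median of test compound wells and 100% = no enzyme DMSO wells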
# Target sequence (Q9NZ20 whole entry, looked up): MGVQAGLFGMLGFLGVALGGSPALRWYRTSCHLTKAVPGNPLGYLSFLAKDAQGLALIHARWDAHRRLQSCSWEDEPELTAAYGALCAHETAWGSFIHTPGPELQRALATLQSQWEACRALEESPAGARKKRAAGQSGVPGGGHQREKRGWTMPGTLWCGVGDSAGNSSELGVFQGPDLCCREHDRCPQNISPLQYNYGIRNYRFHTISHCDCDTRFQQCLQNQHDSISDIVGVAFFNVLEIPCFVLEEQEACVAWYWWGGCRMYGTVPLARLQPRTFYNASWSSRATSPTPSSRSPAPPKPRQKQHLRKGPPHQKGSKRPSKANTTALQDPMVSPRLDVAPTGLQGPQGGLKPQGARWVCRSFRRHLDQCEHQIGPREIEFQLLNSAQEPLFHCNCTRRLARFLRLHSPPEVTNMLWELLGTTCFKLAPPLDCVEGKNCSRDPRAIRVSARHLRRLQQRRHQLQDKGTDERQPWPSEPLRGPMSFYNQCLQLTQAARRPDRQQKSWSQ
# PfM18AAP inh: PfM18AAP enzyme inhibition | recombinant PfM18AAP, H-Glu-NHMec fluorogenic cleavage | inhibition, % at 7.35 µM | actives 1.2% (n = 290,000);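 active = inhibition above the campaign mean inhibition over all tested compounds plus 3 SD, cut at about 28% in these data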;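 note: 0% = plate median of test compound wells and 100% = 2 mM ZnCl2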
# IMP-1 inh: blocks Pseudomonas aeruginosa IMP-1 metallo-beta-lactamase | AID 1556 | inhibition, % at 5.6 µM | actives 0.45% (n = 290,000) | purified IMP-1, nitrocefin hydrolysis, epi-absorbance fluorescence;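 active = inhibition above the mean plus 3 SD of all compounds in the same screening run, cut at about 4.5% in these data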;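 note: 0% = IMP-1 with DMSO and 100% = DMSO wells lacking enzyme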
#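 Assay system: purified recombinant IMP-1 beta-lactamase. Input: IMP-1 0.2 nM before substrate addition. Buffer or medium: Zinc- and detergent-supplemented HEPES buffer, pH 7.1. Schedule: 25 °C, 15 min preincubation, 25 min reaction. Signal: Epi-absorbance fluorescence, 480 nm excitation, 530 nm emission. Evaluation: percent inhibition from optical density relative to buffer-blank wells.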
# VIM-2 inh: inhibitors of Pseudomonas aeruginosa VIM-2 metallo-beta-lactamase; purified VIM-2, nitrocefin hydrolysis, epi-absorbance fluorescence; inhibition, % at 5.6 µM; actives 0.89% (n = 290,000); AID 1527;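 active = inhibition above the mean of all tested compounds plus 3 SD, cutoff set per screening run, cut at about 7.5% in these data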;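 note: red hydrolysis product quenches plate fluorescence so inhibitors raise well fluorescence; 0% = enzyme with DMSO and 100% = DMSO without enzyme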
# Starred values were filed as active, the others as inactive; nt = no result shown.
SMILES,sPLA2-III inh,PfM18AAP inh,IMP-1 inh,VIM-2 inh
CN(CC1CCCO1)S(=O)(=O)c1ccc(C(=O)Nc2ccc(S(N)(=O)=O)cc2)cc1 (stereo not given),-14.6,-11.8,4.8*,2.2
O=C(Nc1nc2ccccc2s1)C1CCN(S(=O)(=O)c2cc([N+](=O)[O-])ccc2Cl)CC1,-0.3,28.5*,-1.6,-2.9
COc1ccc(C(=O)N2CCC(Oc3cccnc3)CC2)c(OC)c1,-0.4,nt,nt,nt
CCc1cc(=O)oc2c3c(cc(OCC(=O)NCCCCCC(=O)O)c12)OC(C)(C)CC3,0.3,-8.9,-1.0,-0.5
CC(=O)Nc1nnc(SCC(=O)NCC2CCCO2)s1 (stereo not given),6.3,nt,nt,nt
C#CC(C)OCC1CNC(=S)O1 (stereo not given),0.1,nt,nt,nt
CSCCC(NC(=O)c1ccccc1Cl)C(=O)NNC(=O)c1ccccc1O (stereo not given),10.3,nt,nt,nt
O=C(COc1ccc2c3c(c(=O)oc2c1)CCCC3)N1C[C@H]2C[C@@H](C1)c1cccc(=O)n1C2,4.4,0.5,1.1,9.1*
CC1(C(=O)NCc2ccccc2)CN(S(C)(=O)=O)CC(=O)N1CCc1ccc(O)cc1 (stereo not given),-3.7,nt,nt,nt
COc1cccc(C2/C(=C(/O)c3ccccc3)C(=O)C(=O)N2Cc2ccco2)c1 (stereo not given),8.8,2.9,-3.1,-0.3
CC(=O)NNC(=S)NCCc1ccccc1,8.7,29.6*,-5.3,-2.2
O=C1CC(=O)CC(c2ccco2)C1,-1.2,28.0*,-2.4,-1.2
NC1=NS(=O)(=O)Nc2ccccc21,-0.7,nt,nt,nt
CCN(CC)S(=O)(=O)c1ccc(N/N=C/c2cccnc2)nc1,-5.3,19.9,-0.7,0.4
COC(=O)c1cc(OC)c(OC)cc1NC(=O)c1ccco1,-4.5,-5.1,-2.5,8.9*
CCOC(=O)CSc1nc2c(sc(=S)n2-c2ccccc2)c(=O)n1-c1ccc(OC)cc1OC,-2.9,30.4*,-1.3,-3.5
CCc1nc2ccc(C(=O)N(C)Cc3ccco3)cn2c1N(CC)Cc1cccc(Br)c1,-1.0,nt,nt,nt
CSc1nc2nccc(-c3ccc4c(c3)OCO4)n2n1,-2.7,4.2,-5.8,10.8*
CCC[C@H]1[C@@H](OC(=O)NCc2ccccc2Cl)CC[C@@]23CCCN2C(=O)CCC[C@@H]13,-5.4,nt,nt,nt
COc1ccc(CNC2CCC23CCC(c2ccccc2)CC3)cc1OC (stereo not given),-1.6,nt,nt,nt
CC1CN(C(=O)c2cccc(S(=O)(=O)N3CCN(c4ccccc4)CC3)c2)CC(C)O1 (stereo not given),3.9,nt,nt,nt
COC(=O)[C@]12C[C@H](CC(=O)N3CCSCC3)C(=O)N(Cc3cccc4ccccc34)C1=C[C@H](COCc1ccccc1)O[C@@H]2C,3.6,nt,nt,nt
CCOC(CNC(=O)c1cccn2c(=O)c3c(C)c(C)sc3nc12)OCC,14.9,-0.9,-2.2,10.2*
COC(=O)c1cc(S(=O)(=O)N2CCCN(C(C)=O)CC2)cn1C,0.2,nt,nt,nt
COc1cc(Nc2c3c(nc4ccccc24)CCC3)cc(OC)c1OC,2.6,2.4,-1.8,1.5
SMILES,sPLA2-III inh,PfM18AAP inh,IMP-1 inh,VIM-2 inh
Cc1ccc(C(=O)CNc2cc(C)ccc2C)cc1,4.6,3.0,2.3,0.5
Cc1c(O)ccc(/C=N/Nc2nc(-c3cccnc3)nc3ccccc23)c1O,-14.4,28.7*,-2.2,-2.2
COc1ccc(-n2c(SCC(=O)Nc3ccccc3-c3ccccc3)nnc2-c2ccco2)cc1,-2.1,nt,nt,nt
CCCCN1CCN(C(=O)Cn2c(=O)c3ccccc3n(CC)c2=O)CC1,1.7,nt,nt,nt
CC(=O)c1sc2nc(C)cc(C)c2c1N,-1.3,-8.5,-0.5,2.9
COc1ccccc1C(=O)Nc1ccccc1SC(=O)c1ccccc1OC,6.0,30.9*,-2.9,-3.0
C=CC[C@@H]1NN2C(=O)[C@@H](CCCC)[C@@H]3c4cc5ccccc5cc4C=NN3[C@@H]2c2cc3ccccc3cc21,1.4,nt,nt,nt
Oc1c(Br)cc(Br)cc1/C=N/n1c(-c2ccccc2)n[nH]c1=S,7.1,14.9,22.1*,-0.7
CC(=O)NCC1COc2ccccc2O1 (stereo not given),-2.3,-6.4,-1.5,-1.8
N#CC1=C2SCN(Cc3ccco3)CN2C(=O)CC1c1ccccc1F (stereo not given),nt,16.9,1.8,-4.7
Cc1cc(N2CCN(c3nc4ccccc4s3)CC2)n2ncnc2n1,1.4,2.1,-1.3,8.2*
Cc1ccsc1/C=N/n1c(C2CCCCC2)n[nH]c1=S,7.9,11.5,-2.4,-1.6
CCn1c(C)c(C(C)=O)c(N2CCN(c3ccccc3)CC2)nc1=S,-23.9,15.2,6.6*,2.1
COC(=O)c1c(NC(=O)c2ccnn2C)sc(C)c1C,1.8,-1.0,4.7*,0.2
C/C(=N/NC(=O)c1cc2ccccc2cc1O)C1C(=O)c2ccccc2C1=O,28.6*,20.8,-1.0,-1.7
COc1ccc(-c2cc(C(F)(F)F)c3c(N)c(C(=O)NCCSC)sc3n2)cc1,4.0,3.6,-0.7,3.0
CCOC(=O)C1=C(C)N=c2s/c(=C/c3cccc([N+](=O)[O-])c3O)c(=O)n2C1c1ccccc1 (stereo not given),-3.0,0.3,-5.7,8.1*
CCOC(=O)c1sc(NC(=O)c2ccoc2C)c(C(N)=O)c1C,-12.4,-8.9,-0.4,8.0*
O=[N+]([O-])c1cnccc1-n1nnc2ccccc21,5.8,nt,nt,nt
COc1cc(C2C(C#N)=C(N)Oc3n[nH]c(-c4cccs4)c32)cc(OC)c1O (stereo not given),-9.9,28.3*,-3.6,1.5
Cc1cc(Cl)ccc1OC(C)C(=O)NCCCn1ccnc1 (stereo not given),3.8,3.3,-3.9,-0.8
Oc1ccc(/C=N/Nc2nc(-c3cccnc3)nc3ccccc23)c(O)c1,3.7,29.8*,-0.3,-2.7
Cn1c(=O)c([N+](=O)[O-])c(NCCCn2ccnc2)c2ccccc21,-0.7,1.6,-1.6,7.9*
COCc1cc(=O)[nH]c(=S)[nH]1,-2.1,20.2,-0.7,-1.2
Cn1ccnc1Sc1nc2ccccc2nc1NS(=O)(=O)c1ccccc1,-14.7,28.8*,2.0,3.3
SMILES,sPLA2-III inh,PfM18AAP inh,IMP-1 inh,VIM-2 inh
Brc1ccc(-n2cccc2/C=N/n2cnnc2)cc1,6.4,31.4*,-3.1,-0.8
O=C(Nc1nn[nH]n1)C12CC3CC(CC(C3)C1)C2,4.0,16.4,-0.9,9.0*
CCCN1CCN(CCCNC(=O)Cn2nc(-c3ccc(C)cc3)ccc2=O)CC1,0.1,8.8,6.3*,-0.1
c1ccc(CNc2ncnc3sc4c(c23)CCC4)nc1,-2.2,-11.8,-2.8,10.4*
CC(C)n1cc(CN2CCC(Oc3ccc(C(=O)N4CCCC4)cc3)CC2)cn1,-0.9,-0.1,-1.0,-1.4
O=C(O)c1ccc(N2C(=O)c3cccc(Oc4ccc(Cl)cc4)c3C2=O)cc1,-5.8,1.0,17.4*,6.5
CCOC(=O)[C@]12CCCCC/C=C\1N(CCc1ccc(Cl)cc1)C(=O)[C@H]2CC(=O)NCCCOC,-8.9,nt,nt,nt
O=C(O)C1=C(C(=O)Nc2ccc(F)c(Cl)c2)CCCC1,11.4,0.8,10.3*,4.3
